Measured values as given in ChEMBL document CHEMBL1153879, “Synthesis and pharmacokinetic evaluation of novel N-acyl-cordycepin derivatives with a normal alkyl chain” (Eur J Med Chem, 2009).

What was measured:
[1] = tested on: Mus musculus; test: AUC in C57BL/6 mouse at 0.5 umol/kg, po assessed as transformed cordycepin levels; type: ADME, organism-based, Plasma; details: in vivo, in the assay text read “500 umol/kg” for “0.5 umol/kg”
Procedure, shortened: (§1)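 Male C57BL/6 mice (20±2 g, 7 weeks old) received a single oral dose in 2% Tween-80 aqueous solution. Blood was extracted with MeOH or EtOAc, depending on the compound, and assayed by HPLC. Parameters were derived from the mean profiles (n=5).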

[2] = Cmax in C57BL/6 mouse at 0.5 umol/kg, po; type: ADME, organism-based; parameters: dose 0.5 umol/kg, route oral; details: in vivo; procedure, shortened: as §1
[3] = tested on: Mus musculus; test: Half life in C57BL/6 mouse at 500 umol/kg, po assessed as transformed cordycepin levels; details: in vivo
[4] = Tmax in C57BL/6 mouse at 0.5 umol/kg, po; type: ADME, organism-based; details: in vivo; procedure, shortened: as §1
[5] = AUC in C57BL/6 mouse at 0.5 umol/kg, po; type: ADME, organism-based; details: plasma; procedure, shortened: as §1
[6] = tested on: Mus musculus; test: Cmax in C57BL/6 mouse at 500 umol/kg, po assessed as transformed cordycepin levels; details: in vivo
[7] = tested on: Mus musculus; test: Tmax in C57BL/6 mouse at 0.5 umol/kg, po assessed as transformed cordycepin levels; type: ADME, organism-based; details: in vivo; procedure, shortened: as §1
[8] = Half life in C57BL/6 mouse at 0.5 umol/kg, po; type: ADME, organism-based; details: in vivo; procedure, shortened: as §1
[9] = tested on: Mus musculus; test: Half life in C57BL/6 mouse at 0.5 umol/kg, po assessed as transformed cordycepin levels; type: ADME, organism-based; details: in vivo, in the assay text read “500 umol/kg” for “0.5 umol/kg”; procedure, shortened: as §1

Row | AUC [1] | Cmax [2] | t1/2 [3] | Tmax [4] | AUC [5] | Cmax [6] | Tmax [7] | half-life [8] | t1/2 [9] | Structure (SMILES)
1 | 59.9 µM·h | 120 µM |  | 3 h | 356 µM·h | 14.1 µM | 5 h | 4.4 h | 7.5 h | CCC(=O)Nc1ncnc2c1ncn2[C@@H]1O[C@H](CO)C[C@H]1O
2 | 19.2 µM·h | 10.1 µM |  | 1.5 h | 19.2 µM·h | 10.1 µM | 1.5 h | 2.1 h | 2.1 h | Nc1ncnc2c1ncn2[C@@H]1O[C@H](CO)C[C@H]1O [CORDYCEPIN]

Further lines, the compound ahead of its results:

Row | Structure (SMILES) | AUC [1] | Cmax [2] | t1/2 [3] | Tmax [4] | AUC [5] | Cmax [6] | Tmax [7] | half-life [8] | t1/2 [9]
3 | CCCCCCCCCCCC(=O)Nc1ncnc2c1ncn2[C@@H]1O[C@H](CO)C[C@H]1O | 69.1 µM·h | 160 µM | 10.5 h | 6 h | 672 µM·h | 15 µM | 8 h | 8.3 h | 
4 | CCCCCCCCCCCCCCCCCC(=O)Nc1ncnc2c1ncn2[C@@H]1O[C@H](CO)C[C@H]1O | 3.7 µM·h | 22.1 µM |  | 8 h | 32.5 µM·h | 2.2 µM | 10 h | 8.6 h | 10.8 h
5 | CCCCCCCC(=O)Nc1ncnc2c1ncn2[C@@H]1O[C@H](CO)C[C@H]1O | 83.7 µM·h | 310 µM |  | 5 h | 1310 µM·h | 20.6 µM | 7 h | 6.8 h | 9.4 h
